Source: PubChem (several laboratories)
Compounds with a hit are over-represented: about 2.2% of the library has one in this group of screens.
GLD-1 RNA inh: GLD-1-TGE RNA interaction inhibition (C. elegans); 0.44% of 320,000 active; Q17339; purified GLD-1 + fluorescein TGE RNA, fluorescence polarization; inhibition, % at 5.96 µM;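 active = percent inhibition above a per-plate cutoff, the plate mean of test compounds plus 3 SD, cut at about 30% in these data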
Bcl-xL primary: Bcl-xL (human) inhibition. Q07817. GST-Bcl-xL / FITC-Bim BH3 peptide fluorescence polarization. inhibition, % at 10.9 µM. 0.7% of 320,000 active;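 active = inhibition above the mean of all tested compounds plus 3 SD, cutoff set per campaign, cut at about 30% in these data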;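 also: inhibitors lower millipolarization by displacing the labeled peptide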
Target sequence (Q07817 whole entry, looked up): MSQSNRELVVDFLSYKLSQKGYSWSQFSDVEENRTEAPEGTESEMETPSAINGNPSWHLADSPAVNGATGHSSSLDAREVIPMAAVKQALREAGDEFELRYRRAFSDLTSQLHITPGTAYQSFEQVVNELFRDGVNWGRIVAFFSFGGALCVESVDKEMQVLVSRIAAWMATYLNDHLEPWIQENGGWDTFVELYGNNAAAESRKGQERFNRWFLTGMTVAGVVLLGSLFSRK
IMP-1 inh-1: inhibitors of Pseudomonas aeruginosa IMP-1 metallo-beta-lactamase | inhibition, % at 5.6 µM | 0.45% of 290,000 active | purified IMP-1, nitrocefin hydrolysis, epi-absorbance fluorescence;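 active = inhibition above the mean plus 3 SD of all compounds in the same screening run, cut at about 4.5% in these data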
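System: purified recombinant IMP-1 beta-lactamase. Medium: Zinc- and detergent-supplemented HEPES buffer, pH 7.1. Compound: one 5.6 µM dose […]. Schedule: 15 min preincubation plus 25 min reaction at 25 °C. Technique: Epi-absorbance fluorescence, 480 nm excitation, 530 nm emission.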
VIM-2 inhibitor: blocks Pseudomonas aeruginosa VIM-2 metallo-beta-lactamase; purified VIM-2, nitrocefin hydrolysis, epi-absorbance fluorescence; inhibition, % at 5.6 µM; 0.89% of 290,000 active; AID 1527;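 active = inhibition above the mean of all tested compounds plus 3 SD, cutoff set per screening run, cut at about 7.5% in these data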;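 also: red hydrolysis product quenches plate fluorescence so inhibitors raise well fluorescence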
EBV gp42 block: EBV gp42 inhibition; Q1HVG2; inhibition, % (tested at 21.74 µM); Fluorescence polarization binding assay, mP read-out; 0.42% of 220,000 active; in the data active = inhibition above about 50%
MEX-5 binding: C. elegans MEX-5 TCR-2 RNA binding activity | 0.38% of 300,000 active | MEX-5/FITC-TCR2 RNA binding, fluorescence polarization; hits give low values | AID 1832 | activity score (negative = inhibition of binding), % at 10 µM;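 active = inhibition past about -25% in most replicates, and total fluorescence under double the plate's negative control median, limit read from the data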
Target sequence (Q9XUB2 whole entry, looked up): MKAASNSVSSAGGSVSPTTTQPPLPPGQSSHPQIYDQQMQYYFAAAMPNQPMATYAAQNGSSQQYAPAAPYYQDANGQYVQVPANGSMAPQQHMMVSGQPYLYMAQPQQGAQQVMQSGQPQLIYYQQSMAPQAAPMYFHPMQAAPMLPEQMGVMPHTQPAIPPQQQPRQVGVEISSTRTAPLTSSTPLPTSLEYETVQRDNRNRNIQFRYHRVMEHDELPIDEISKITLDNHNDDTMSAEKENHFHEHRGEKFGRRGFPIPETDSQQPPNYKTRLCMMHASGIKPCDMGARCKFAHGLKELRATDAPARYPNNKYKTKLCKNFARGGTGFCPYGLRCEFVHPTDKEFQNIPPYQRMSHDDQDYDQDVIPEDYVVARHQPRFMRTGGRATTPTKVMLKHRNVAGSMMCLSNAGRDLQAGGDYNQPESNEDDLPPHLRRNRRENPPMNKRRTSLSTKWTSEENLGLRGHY
IMP-1 inh-2: IMP-1 inhibition, counter-screen for VIM-2 inhibitors; shares compounds with VIM-2 inhibitor; purified IMP-1, nitrocefin hydrolysis, epi-absorbance fluorescence; inhibition, % at 5.6 µM; 1,300 tested, under 10 active; AID 1856; call rule not given here
VIM-2 FRET ctr: counter-screen for VIM-2 inhibitors: epi-absorbance artifacts via FRET. shares compounds with VIM-2 inhibitor. purified VIM-2, CCF2 FRET substrate hydrolysis. inhibition, % at 5.6 µM. 23% of 1,300 active;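 active = inhibition above the mean of all tested compounds plus 3 SD, cut at about 19% in these data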
TEM-1 counter: selectivity counter-screen for VIM-2 inhibitors: E. coli TEM-1 inhibitors; shares compounds with VIM-2 inhibitor; Purified TEM-1, nitrocefin hydrolysis, epi-absorbance fluorescence; inhibition, % at 5.6 µM; 3% of 1,300 active; AID 1866;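 active = inhibition above that campaign's mean inhibition plus 3 SD, cut at about 0.46% in these data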
VIM-2 inh conf: confirmation of P. aeruginosa VIM-2 metallo-beta-lactamase inhibitors | shares compounds with VIM-2 inhibitor | purified VIM-2, nitrocefin hydrolysis, epi-absorbance | inhibition, % at 5.6 µM | 96% of 1,300 active;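 active = inhibition of the VIM-2 beta-lactamase enzyme above about 11% from the earlier first-round screen, limit read from the data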
Numbers stand for hits; i = inactive; nt = no result given.

SMILES	GLD-1 RNA inh	Bcl-xL primary	IMP-1 inh-1	VIM-2 inhibitor	EBV gp42 block	MEX-5 binding	IMP-1 inh-2	VIM-2 FRET ctr	TEM-1 counter	VIM-2 inh conf
O=C(CSc1nnc(NC(=O)c2c(F)cccc2F)s1)NCc1ccccc1	i	i	i	33	nt	i	i	56	i	38
COc1ccc(CNc2ncc(-c3ccccc3)n2C)cc1	i	i	i	i	nt	i	nt	nt	nt	nt
Cc1cccc(C(=O)c2ccccc2C(=O)O)c1O	i	i	i	21.7	i	i	i	30.0	i	16.7
O=C(COc1cc2oc(=O)c3c(c2cc1Cl)CCC3)NCCCN1CCCC1=O	i	i	i	17.6	nt	i	i	i	i	32.0
CN(C)S(=O)(=O)c1cccc(NC(=S)N/N=C/c2cccc(O)c2)c1	i	i	i	18	i	i	i	i	i	14
COc1cc(CNCCNCC(C)O)ccc1OCc1ccc(Cl)nc1 (stereo not drawn)	i	i	i	38.5	i	i	i	i	i	32.1
CNC(=O)CSc1nnc(NC(=O)C2CC(=O)N(c3ccccc3OC)C2)s1 (stereo not drawn)	i	i	i	33	nt	i	i	i	i	i
NC(N)=Nc1nc(-c2ccccc2)c2ccccc2n1	i	i	i	14	i	i	i	i	i	27
N#CCSc1nc2cc(C(=O)N3CCC(C(N)=O)CC3)ccc2c2nc3ccccc3n12	i	i	i	24	i	i	i	i	i	40
CN1CCN(c2ccc(NC(=O)c3ccc(-c4cccc([N+](=O)[O-])c4)o3)cc2)CC1	i	i	i	42	i	i	i	i	i	64
CN1CCN(C(=O)CNc2ccc(C(F)(F)F)cc2[N+](=O)[O-])CC1	i	i	i	24	i	i	i	i	i	38
CC(C)C(=O)Nc1nnc(SCC(=O)NCc2cccs2)s1	i	i	i	14	i	i	i	41	i	26
CCn1c(SCC(=O)NC2CCCC2)nnc1-c1ccccn1	i	i	i	i	nt	i	nt	nt	nt	nt
CN1C(C(=O)Nc2cccc(O)c2)=CC(c2ccco2)=NS1(=O)=O	i	i	i	i	nt	i	nt	nt	nt	nt
NC(=O)c1c(NC(=O)Cn2nc(C(=O)O)c3ccccc3c2=O)sc2c1CCC2	i	i	i	i	i	i	nt	nt	nt	nt
COc1cc(OC)c(NC(=O)CCCNC(=O)Cn2cnc3sc(C)c(C)c3c2=O)cc1Cl	i	i	i	i	nt	i	nt	nt	nt	nt
Cc1ccc(NC(=O)c2nc(S(=O)(=O)Cc3ccccc3C)ncc2Cl)cc1C	i	i	i	i	nt	i	nt	nt	nt	nt
CN(C)C(=O)c1ccc(Nc2nc(-c3cccs3)nc3ccccc23)cc1	i	i	i	22	nt	i	i	i	i	25
CN1C[C@@H]2C(c3ccccc3)C3(c4ccc(C#N)cc4)CC2(C3)[C@H]1c1ccccc1 (stereo partly drawn)	i	i	nt	nt	i	i	nt	nt	nt	nt
CC(=O)c1ccc(-c2ccc(C(=O)N3CCC(C(N)=O)CC3)o2)cc1	i	i	nt	nt	nt	i	nt	nt	nt	nt
CCOC(=O)C1CCN(C(=O)c2ccccc2Oc2ccccc2)CC1	i	i	i	i	i	i	nt	nt	nt	nt
CCN1CCN(c2cc3c(nn2)Oc2ccccc2N3C)CC1	i	i	i	13	i	i	i	i	i	25
Cc1nn2c(-c3ccco3)nnc2c2ccccc12	i	i	i	13	i	i	i	i	i	27
CN(C)c1nc(N(C)C)nc(N(C#N)CN2C(=O)c3ccccc3S2(=O)=O)n1	i	i	i	i	i	i	nt	nt	nt	nt
O=C(O)c1cc2ccc3ccccc3c2[nH]1	i	i	i	14	i	i	i	18	i	16
SMILES	GLD-1 RNA inh	Bcl-xL primary	IMP-1 inh-1	VIM-2 inhibitor	EBV gp42 block	MEX-5 binding	IMP-1 inh-2	VIM-2 FRET ctr	TEM-1 counter	VIM-2 inh conf
CCCN1CCN(CCCNC(=O)c2cc3c(=O)n(C)c4ccccc4c3n2C)CC1	i	i	i	16	i	i	i	i	i	30
COc1ccc2c(c1OC)c(=O)n1c3ccc(OC(C)C(=O)NCCN4CCOCC4)cc3c3ccnc2c31 (stereo not drawn)	i	i	i	18	nt	i	i	i	i	26
CC(C)Oc1cccc(C(=O)C2CCCN(C(=O)c3ccc4c(c3)OCO4)C2)c1 (stereo not drawn)	i	i	i	i	nt	i	nt	nt	nt	nt
CCC(CO)Nc1ccc(-c2n[nH]c(=O)c3ccccc23)cc1[N+](=O)[O-] (stereo not drawn)	i	i	i	22	nt	i	i	i	i	32
NS(=O)(=O)c1cccc(NC(=O)CC(NC(=O)c2ccccc2Cl)c2ccccc2)c1 (stereo not drawn)	i	i	i	i	nt	i	nt	nt	nt	nt
Cc1ccc2oc(=O)c3cc(C(=O)N4CCN(C)CC4)sc3c2c1	i	i	i	13	i	i	i	i	i	20
CN1CCN(CCCn2cnc3c(=O)oc4ccccc4c32)CC1	i	i	i	21	i	i	i	i	i	40
CC(Oc1ccc2c(c1)c1ccnc3c4ccccc4c(=O)n2c13)C(=O)NCCN1CCOCC1 (stereo not drawn)	i	i	i	27	nt	i	i	i	i	36
CN1CCN(c2ccc(NC(=O)c3ccc(-c4ccc(Cl)cc4)o3)cc2)CC1	i	i	i	28	nt	i	i	i	i	42
O=C(O)c1ccc(N=Cc2c(O)ccc3oc4c(c23)CCCC4)cc1	i	i	i	i	i	i	nt	nt	nt	nt
CC12CCC(c3c(CO)nn(-c4ccccc4)c31)C2(C)C (stereo not drawn)	i	i	i	i	i	i	nt	nt	nt	nt
COc1ccc2[nH]c(C(=O)O)c(CCN3C(=O)c4cccc([N+](=O)[O-])c4C3=O)c2c1	i	i	i	14	i	i	i	79	i	65
CCN(CC)CCNc1ccc(CO)c2sc3ccccc3c(=O)c12	i	i	i	24	i	i	i	i	i	35
CCOc1cc(/C=N/n2cnnc2)ccc1OC(=O)c1cccc([N+](=O)[O-])c1	i	i	i	13	i	i	i	i	i	14
CCC(C)NC(=O)Cn1nc(Cc2ccncc2)c2ccccc2c1=O (stereo not drawn)	i	i	i	i	nt	i	nt	nt	nt	nt
Cn1nc(C(=O)NCCN2CCOCC2)c2ccccc2c1=O	i	i	i	i	i	i	nt	nt	nt	nt
CC1CN(S(=O)(=O)c2cccc(C(=O)OCc3cc(=O)oc4cc(O)ccc34)c2)CC(C)O1 (stereo not drawn)	i	i	i	i	nt	i	nt	nt	nt	nt
O=C1CC(NS(=O)(=O)c2ccccc2)CN1c1ccc2c(c1)OCCO2 (stereo not drawn)	i	i	nt	nt	nt	i	nt	nt	nt	nt
COCC(C)n1c(SCC(=O)NC(=O)Cc2ccccc2)nc2ccccc2c1=O (stereo not drawn)	i	i	nt	nt	nt	nt	nt	nt	nt	nt
O=C1C(=Cc2ccco2)C(=O)c2ccccc21	i	i	i	31	i	i	i	i	i	i
CC(=O)c1ccc(S(=O)(=O)NCCC(=O)NC(C)c2ccncc2)cc1 (stereo not drawn)	i	i	nt	nt	nt	nt	nt	nt	nt	nt
Cc1ccc(C(=O)OCC(=O)NNC(=O)c2ccccc2)c(O)c1	i	i	i	i	nt	i	nt	nt	nt	nt
